Source: publication PMC11696124 (Nature Communications, 2025)
Positions count from the first letter of the chain named.

What was measured:
[1] = molecular target: T1, APOL1 G1 (Homo sapiens, UniProt O14791, I384M/M228I/R255K/S342G); assay: Thallium flux assay, tet-inducible HEK293 APOL1 G1; format: cell-based
T1 sequence (O14791 28-398 M228I/R255K/S342G/I384M): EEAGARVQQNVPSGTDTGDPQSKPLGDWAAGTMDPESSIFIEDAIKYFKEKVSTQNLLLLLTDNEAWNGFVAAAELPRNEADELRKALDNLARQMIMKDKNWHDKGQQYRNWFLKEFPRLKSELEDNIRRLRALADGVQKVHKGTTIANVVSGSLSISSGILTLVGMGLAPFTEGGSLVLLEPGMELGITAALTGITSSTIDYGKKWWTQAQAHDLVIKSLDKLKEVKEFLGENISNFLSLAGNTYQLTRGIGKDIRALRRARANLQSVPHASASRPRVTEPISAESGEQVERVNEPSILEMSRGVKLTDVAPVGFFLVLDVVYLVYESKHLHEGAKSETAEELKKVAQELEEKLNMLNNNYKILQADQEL

[2] = molecular target: T1, APOL1 G1; assay: HEK cell rescue; format: cell-based
[3] = LogD7.4; format: physicochemical; conditions: pH 7.4
[4] = Rat Clint; format: in vitro ADME; conditions: hepatocytes
[5] = Human Clint; format: in vitro ADME; conditions: hepatocytes
[6] = Rat pharmacokinetics; conditions: in vivo; for bioavailability: po
[7] = molecular target: T2, APOL1 G2 (Homo sapiens, UniProt O14791, DEL388-389/M228I/R255K); assay: Thallium flux assay, tet-inducible HEK293 APOL1 G2; format: cell-based
T2 sequence (O14791 with tags, fused parts or gaps M228I/R255K/DEL388-389): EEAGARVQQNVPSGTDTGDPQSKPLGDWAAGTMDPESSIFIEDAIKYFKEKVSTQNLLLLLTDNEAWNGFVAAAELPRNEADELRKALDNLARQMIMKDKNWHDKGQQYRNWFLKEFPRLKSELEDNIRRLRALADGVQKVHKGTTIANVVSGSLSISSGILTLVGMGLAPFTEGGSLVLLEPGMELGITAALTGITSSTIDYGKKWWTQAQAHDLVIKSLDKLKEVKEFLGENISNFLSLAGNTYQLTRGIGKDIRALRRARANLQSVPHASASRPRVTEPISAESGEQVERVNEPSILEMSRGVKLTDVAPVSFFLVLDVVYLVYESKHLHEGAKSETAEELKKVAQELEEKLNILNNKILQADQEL

[8] = molecular target: T3, APOL1 G2 (Homo sapiens, UniProt O14791, DEL388-389/M228I/R255K, cells depend on it); assay: HEK cell rescue; format: cell-based; conditions: read-out: APOL1 G2 HEK Cell Rescue EC50; HEK293 APOL1 G2; replicates in brackets
T3 sequence (O14791 with tags, fused parts or gaps M228I/R255K/DEL388-389): T2 sequence (O14791 with tags, fused parts or gaps M228I/R255K/DEL388-389)

[9] = test system: APOL1 G2mc mice; assay: Prophylactic IFNγ-induced proteinuria model in APOL1 G2 multicopy mice; format: in vivo, mouse; conditions: 30 mg/kg bid
[10] = test system: APOL1 G2sc mice; assay: Therapeutic IFNγ plasmid model in APOL1 G2 single copy mice, UACR; format: in vivo, mouse; conditions: 30 mg/kg bid from day 6, vs vehicle
Outline: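 Homozygous APOL1 G2 single-copy transgenic mice of both sexes. Proteinuria was induced by a single hydrodynamic tail-vein injection of a CpG-free plasmid encoding murine IFNγ, 0.3 μg total in saline at 10% body weight, given over about 5–10 s. Mice were allocated by day-5 UACR to give matched group means (n = 12 vehicle, 11 treated). Serum IFNγ was measured by immunoassay on days 1, 5, 9 and 14.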

[11] = test system: APOL1 G2sc mice; assay: Kidney histopathology and nephrin immunohistochemistry; format: in vivo, mouse; conditions: IFNγ plasmid, 30 mg/kg bid
Outline: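 FVB homozygous APOL1 G2 single-copy mice received a hydrodynamic tail-vein injection of 0.3 μg CpG-free murine IFNγ plasmid in saline (volume 10% of body weight). Groups were balanced by day-5 UACR; vehicle or test compound bid started on day 6. The left kidney was formalin-fixed and cut into 3 µm FFPE sections. Nephrin IHC used CC1 retrieval (95 °C, 64 min), antibody 1:1000 for 1 h, and DAB. AI scoring of all glomeruli in one section gave the H-score.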

[12] = molecular target: T4, APOL1 G0 (Homo sapiens, UniProt O14791, M228I/R255K); assay: HEK cell rescue; format: cell-based
T4 sequence (O14791 28-398 M228I/R255K): T1 sequence (O14791 28-398 M228I/R255K/S342G/I384M) with G315S, M357I
Outline: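 HEK293 tet-inducible APOL1 cells in DMEM with 2% tet-free FBS, seeded at 23,400 cells/well and induced with 50 ng/mL tet for 24 h alongside test compound. Dosing was a 10-point 3-fold series from 10 μM, in duplicate. MultiTox reagent was added for 30 min at 37 °C, reading viability (ex 400/em 486) and cytotoxicity (ex 485/em 535). The dead:live ratio was normalized to no-tet (100%) and tet-only (0%) controls before curve fitting.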

[13] = molecular target: T4, APOL1 G0; assay: Automated whole-cell patch clamp; format: cell-based
Outline: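 Tet-inducible HEK293 APOL1 G0 cells, induced with 15 ng/mL tet for 16–20 h. Automated whole-cell recording used extracellular NaCl and intracellular CsF, with hole resistance 1.5–2.5 MΩ and a ramp protocol. After 5 min control recording, six test compound concentrations (100 pM–1 μM) were applied for 5 min each. Peak outward current was normalized to control and fitted to a four-parameter variable-slope curve; 8 cells.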

[14] = molecular target: T1, APOL1 G1; assay: Automated whole-cell patch clamp; format: cell-based
[15] = molecular target: T2, APOL1 G2; assay: Automated whole-cell patch clamp; format: cell-based
[16] = molecular target: T5, recombinant APOL1 G0 (Homo sapiens, UniProt O14791); assay: Trypanosome; format: cell-based
T5 sequence (O14791 28-398): T1 sequence (O14791 28-398 M228I/R255K/S342G/I384M) with I201M, K228R, G315S, M357I
Outline: (§1)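 T. b. brucei were grown in modified HMI-9, then plated at 120,000 parasites/well in phenol red/FBS-free medium with Serum Plus, test compound and recombinant APOL1. APOL1 was at a final level killing about 90% of parasites. After 16 h at 37 °C, alamarBlue was added for 2.5 h, read at ex/em 555/585, in duplicate, and fitted to dose–response curves. Experimental replicates: G0 n=1, G1 n=4, G2 n=1.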

[17] = molecular target: T6, recombinant APOL1 G1 (Homo sapiens, UniProt O14791, I384M/S342G); assay: Trypanosome; format: cell-based
T6 sequence (O14791 28-398 S342G/I384M): T1 sequence (O14791 28-398 M228I/R255K/S342G/I384M) with I201M, K228R
Outline: as §1

[18] = molecular target: T7, recombinant APOL1 G2 (Homo sapiens, UniProt O14791, DEL388-389); assay: Trypanosome; format: cell-based
T7 sequence (O14791 with tags, fused parts or gaps DEL388-389): T2 sequence (O14791 with tags, fused parts or gaps M228I/R255K/DEL388-389) with I201M, K228R
Outline: as §1

[19] = test system: APOL1 G2mc mice; conditions: 3 mg/kg tid; cited from earlier work
[20] = cited from earlier work
[21] = test system: purified, recombinant APOL1; conditions: cited from earlier work

## Cc1cc(F)cc2c(CCC(=O)N[C@H]3CCNC3=O)c(-c3ccc(F)cc3)[nH]c12 [Compound 2, 3-[5-fluoro-2-(4-fluorophenyl)-7-methyl-1H-indol-3-yl]-N-[(3S)-2-oxopyrrolidin-3-yl]propanamide]
[1]
  IC50: 40 nM
[2]
  EC50: 37 nM
[3]
  logD: 2.8
[4]
  hepatocyte CLint: 8.2 µL/min/1e6 cells
[5]
  hepatocyte CLint: 15.4 µL/min/1e6 cells
[6]
  Vd: 2.1 L/kg
  clearance: 15 mL/min/kg
  half-life: 4.1 h
  bioavailability: 34%

## Cc1cc(F)cc2c(CCC(=O)N[C@@H]3C(=O)NC[C@H]3O)c(-c3ccc(F)cc3)[nH]c12 [Compound 3, 3-[5-fluoro-2-(4-fluorophenyl)-7-methyl-1H-indol-3-yl]-N-[(3S,4 R)-4-hydroxy-2-oxo-pyrrolidin-3-yl]propanamide]
[1]
  IC50: 4.2 nM
[7]
  IC50: 5.4 nM
[2]
  EC50: 3.6 nM
[8]
  EC50: 10 nM
[3]
  logD: 2.7
[4]
  hepatocyte CLint: 5.1 µL/min/1e6 cells
[5]
  hepatocyte CLint: 6.3 µL/min/1e6 cells
[6]
  Vd: 1.4 L/kg
  clearance: 6 mL/min/kg
  half-life: 4.2 h
  bioavailability: 28%
[9]
  APOL1-mediated proteinuria, prophylactic treatment: able to prevent APOL1-mediated proteinuria
[10]
  Percent reduction in UACR AUC Day 6-14: 97%
[11]
  microscopic evaluation of kidney tissues: no microscopic abnormalities or nephrin loss were noted
  nephrin H-scores versus no IFNγ control: comparable

## O=C(CCc1c(-c2ccc(F)cc2)[nH]c2c(F)cc(F)cc12)N[C@@H]1C(=O)NC[C@H]1O [VX-147, 3-[5,7-difluoro-2-(4-fluorophenyl)-1H-indol-3-yl]-N-[(3S,4 R)-4-hydroxy-2-oxo-pyrrolidin-3-yl] propanamide]
[1]
  IC50: 2 nM
[7]
  IC50: 1.2 nM
[12]
  EC50: 4.3 nM
[2]
  EC50: 2 nM
[8]
  EC50: 2.2 nM
[13]
  IC50: 2.3 nM
[14]
  IC50: 1.3 nM
[15]
  IC50: 1.1 nM
[16]
  EC50: 2 nM
[17]
  EC50: 2.1 nM
[18]
  EC50: 1.2 nM
[3]
  logD: 2.7
[4]
  hepatocyte CLint: 4.7 µL/min/1e6 cells
[5]
  hepatocyte CLint: < 2.5 µL/min/1e6 cells
[6]
  Vd: 0.9 L/kg
  clearance: 4.8 mL/min/kg
  half-life: 2.5 h
  bioavailability: 57%
[19]
  APOL1-dependent proteinuria, prophylactic treatment: reduced APOL1-dependent proteinuria
[20]; 13-week clinical trial, patients with two APOL1 risk alleles and proteinuric non-diabetic kidney disease
  reduction in proteinuria: 47.6%
[20]; 13-week study in 16 individuals
  glomerular filtration rate: stable
[21]
  binding to purified, recombinant APOL1: bind directly
